Where a SMILES comes first, the peptide text is derived from it. Bridges are numbered along the chain shown (N, C = ends). [ ]: non-standard residue; d: D form. The star is where a group is joined. Biotin = O=C1N[C@H]2[C@H](CS[C@H]2CCCCC(=O)*)N1; Phe(4-NH2) = Nc1ccc(C[C@H](N)C(=O)O)cc1; Mpa = O=C(O)CCS
Tests used:
[1] = Effective concentration of compound for half-maximal response in hydroosmotic toad bladder assay; type: functional; conditions: Amphibia; read-out: ED50 (the source's name)
Summary of the method: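 Toad hemibladders filled with Ringer's fluid diluted to half-strength with distilled water. Net osmotic water flux across the bladder wall measured gravimetrically by the Bentley method. ED-50 taken as the concentration giving a half-maximal water flow response.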

[2] = system: Rattus norvegicus; experiment: Pressor activity of compound was assayed on urethane-anesthetized, phenoxybenzamine-treated rats; type: functional; parameters: unit not given here
[3] = organism: Rattus norvegicus; experiment: Antidiuretic activity of compound was assayed on water-loaded rats; type: functional, Urine

Row | SMILES | EC50 [1] [pM] | Pressor activity [2] | Antidiuretic activity [3] [U/mg]
1 | CC[C@H](C)[C@@H]1NC(=O)[C@H](Cc2ccccc2)NC(=O)[C@@H](N)CSSC[C@@H](C(=O)N2CCC[C@H]2C(=O)N[C@@H](CCCN=C(N)N)C(=O)N[C@@H](Cc2ccc(O)cc2)C(N)=O)NC(=O)[C@H](CC(N)=O)NC(=O)[C@H](CCC(N)=O)NC1=O (HELM PEPTIDE1{C.F.I.Q.N.C.P.R.Y.[am]}$PEPTIDE1,PEPTIDE1,1:R3-6:R3$$$V2.0) | 2100 | 0 | 2.8
2 | CC[C@H](C)[C@@H]1NC(=O)[C@H](Cc2ccccc2)NC(=O)[C@@H](N)CSSC[C@@H](C(=O)N2CCC[C@H]2C(=O)N[C@@H](CCCN=C(N)N)C(=O)N[C@@H](Cc2ccc(O)c(I)c2)C(N)=O)NC(=O)[C@H](CC(N)=O)NC(=O)[C@H](CCC(N)=O)NC1=O (HELM PEPTIDE1{C.F.I.Q.N.C.P.R.[O=C([C@H](Cc1ccc(O)c(I)c1)N[*:1])[*:2]].[am]}$PEPTIDE1,PEPTIDE1,1:R3-6:R3$$$V2.0) | 2500 | – | 0.41
3 | CC[C@H](C)[C@@H]1NC(=O)[C@H](Cc2ccc(O)cc2)NC(=O)[C@@H](N)CSSC[C@@H](C(=O)N2CCC[C@H]2C(=O)N[C@@H](CCCN=C(N)N)C(=O)N[C@@H](Cc2ccc(O)cc2)C(N)=O)NC(=O)[C@H](CC(N)=O)NC(=O)[C@H](CCC(N)=O)NC1=O (HELM PEPTIDE1{C.Y.I.Q.N.C.P.R.Y.[am]}$PEPTIDE1,PEPTIDE1,1:R3-6:R3$$$V2.0) | 490 | 0 | 25
4 | CC[C@H](C)[C@@H]1NC(=O)[C@H](Cc2ccc(O)cc2)NC(=O)CCSSC[C@@H](C(=O)N2CCC[C@H]2C(=O)N[C@@H](CCCN=C(N)N)C(=O)N[C@@H](Cc2ccc(N)cc2)C(N)=O)NC(=O)[C@H](CC(N)=O)NC(=O)[C@H](CCC(N)=O)NC1=O (HELM PEPTIDE1{[O=C(CCS[*:3])[*:2]].Y.I.Q.N.C.P.R.[Nc1ccc(C[C@H](N[*:1])C(=O)[*:2])cc1].[am]}$PEPTIDE1,PEPTIDE1,1:R3-6:R3$$$V2.0) | 130 | 0 | 66
5 | CC[C@H](C)[C@@H]1NC(=O)[C@H](Cc2ccc(O)cc2)NC(=O)CCSSC[C@@H](C(=O)N2CCC[C@H]2C(=O)N[C@@H](CCCN=C(N)N)C(=O)N[C@@H](Cc2ccc(N=[N+]=[N-])cc2)C(N)=O)NC(=O)[C@H](CC(N)=O)NC(=O)[C@H](CCC(N)=O)NC1=O (HELM PEPTIDE1{[O=C(CCS[*:3])[*:2]].Y.I.Q.N.C.P.R.[[N-]=[N+]=Nc1ccc(C[C@H](N[*:1])C(=O)[*:2])cc1].[am]}$PEPTIDE1,PEPTIDE1,1:R3-6:R3$$$V2.0) | 90 | – | 40
6 | CC[C@H](C)[C@@H]1NC(=O)[C@H](Cc2ccc(O)cc2)NC(=O)CCSSC[C@@H](C(=O)N2CCC[C@H]2C(=O)N[C@@H](CCCN=C(N)N)C(=O)N[C@@H](Cc2ccc(NC(=O)CCCC[C@@H]3SC[C@@H]4NC(=O)N[C@@H]43)cc2)C(N)=O)NC(=O)[C@H](CC(N)=O)NC(=O)[C@H](CCC(N)=O)NC1=O ([Mpa]YIQNCPR[Phe(4-NH2)](Biotin)-NH2; disulfide 1-6) | 12000 | – | 23
7 | CC[C@H](C)[C@@H]1NC(=O)[C@H](Cc2ccc(O)cc2)NC(=O)[C@@H](N)CSSC[C@@H](C(=O)N2CCC[C@H]2C(=O)N[C@@H](CCCN=C(N)N)C(=O)NCC(N)=O)NC(=O)[C@H](CC(N)=O)NC(=O)[C@H](CCC(N)=O)NC1=O [VASOTOCIN] (HELM PEPTIDE1{C.Y.I.Q.N.C.P.R.G.[am]}$PEPTIDE1,PEPTIDE1,1:R3-6:R3$$$V2.0) | 22 | 160 | 231

Reference: ChEMBL document CHEMBL1124363, “Photoaffinity, biotinyl, and iodo analogues as probes for vasotocin receptors” (1989)
